Source: ChEMBL document CHEMBL4190234, “Design, synthesis and anticancer activity of new monastrol analogues bearing 1,3,4-oxadiazole moiety” (Eur J Med Chem, 2017)

Legend:
Type in all cases: functional
[1] = system: CCRF-CEM; assay: Growth inhibition of human CCRF-CEM cells at 10 uM incubated for 48 hrs by sulforhodamine B assay relative to control; conditions: read-out: GI
In short: (§1)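 Single-dose screen at 10 μM final: cells in RPMI 1640, 5% FBS, 2 mM L-glutamine, plated 5,000–40,000/well, preincubated 24 h at 37°C, 5% CO2; drug 48 h; adherent cells fixed with 10% TCA, suspension cells with 16% TCA; SRB stain, absorbance 515 nm; percentage growth versus untreated control, with time-zero plates.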

[2] = system: HL-60(TB); assay: Growth inhibition of human HL-60(TB) cells at 10 uM incubated for 48 hrs by sulforhodamine B assay relative to control; conditions: HL-60, 48 h, read-out: GI
In short: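 Single dose of 10 µM in the NCI ~60-line panel. Cells grown in RPMI 1640 with 5% FBS and 2 mM L-glutamine, plated and pre-incubated 24 h, then exposed 48 h at 37°C under 5% CO2. Suspension cells fixed with TCA (16% final) and stained with sulforhodamine B, A515 read. Reported as percent growth versus untreated control and as GI%.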

[3] = system: MOLT-4; assay: Growth inhibition of human MOLT4 cells at 10 uM incubated for 48 hrs by sulforhodamine B assay relative to control; conditions: MOLT-4, 48 h, read-out: GI; in short: as §1
[4] = system: A549; assay: Growth inhibition of human A549/ATCC cells at 10 uM incubated for 48 hrs by sulforhodamine B assay relative to control; conditions: A549, 48 h, read-out: GI; in short: as §1
[5] = system: EKVX; assay: Growth inhibition of human EKVX cells at 10 uM incubated for 48 hrs by sulforhodamine B assay relative to control; conditions: read-out: GI; in short: as §1
[6] = system: HOP-92; assay: Growth inhibition of human HOP92 cells at 10 uM incubated for 48 hrs by sulforhodamine B assay relative to control; conditions: HOP-92, 48 h, read-out: GI; in short: as §1
[7] = system: NCI-H226; assay: Growth inhibition of human NCI-H226 cells at 10 uM incubated for 48 hrs by sulforhodamine B assay relative to control; conditions: NCI-H226, 48 h, read-out: GI; in short: as §1
[8] = system: NCI-H23; assay: Growth inhibition of human NCI-H23 cells at 10 uM incubated for 48 hrs by sulforhodamine B assay relative to control; conditions: NCI-H23, 48 h, read-out: GI; in short: as §1
[9] = system: NCI-H322M; assay: Growth inhibition of human NCI-H322M cells at 10 uM incubated for 48 hrs by sulforhodamine B assay relative to control; conditions: read-out: GI; in short: as §1
[10] = system: NCI-H522; assay: Growth inhibition of human NCI-H522 cells at 10 uM incubated for 48 hrs by sulforhodamine B assay relative to control; conditions: NCI-H522, 48 h, read-out: GI; in short: as §1
[11] = system: HCT-15; assay: Growth inhibition of human HCT15 cells at 10 uM incubated for 48 hrs by sulforhodamine B assay relative to control; conditions: HCT-15, 48 h, read-out: GI; in short: as §1
[12] = system: HT-29; assay: Growth inhibition of human HT-29 cells at 10 uM incubated for 48 hrs by sulforhodamine B assay relative to control; conditions: HT-29, 48 h, read-out: GI; in short: as §1
[13] = system: SW-620; assay: Growth inhibition of human SW620 cells at 10 uM incubated for 48 hrs by sulforhodamine B assay relative to control; conditions: SW-620, 48 h, read-out: GI
In short: (§2)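 NCI single-dose screen: cells grown in RPMI 1640 with 5% FBS and 2 mM L-glutamine, plated at 5,000–40,000 cells/well and preincubated 24 h at 37 °C, 5% CO2. Compounds taken from DMSO stock and tested at final 10 µM for 48 h. Cells fixed with TCA, stained with 0.4% SRB, absorbance read at 515 nm. Percentage growth calculated against untreated controls; controls held DMSO at the same dilution.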

[14] = system: SF-268; assay: Growth inhibition of human SF268 cells at 10 uM incubated for 48 hrs by sulforhodamine B assay relative to control; conditions: SF-268, 48 h, read-out: GI; in short: as §2
[15] = system: SF-295; assay: Growth inhibition of human SF295 cells at 10 uM incubated for 48 hrs by sulforhodamine B assay relative to control; conditions: SF-295, 48 h, read-out: GI; in short: as §2
[16] = system: SF-539; assay: Growth inhibition of human SF539 cells at 10 uM incubated for 48 hrs by sulforhodamine B assay relative to control; conditions: SF-539, 48 h, read-out: GI; in short: as §2
[17] = system: M14; assay: Growth inhibition of human M14 cells at 10 uM incubated for 48 hrs by sulforhodamine B assay relative to control; conditions: M14, 48 h, read-out: GI; in short: as §1
[18] = system: SK-MEL-28; assay: Growth inhibition of human SK-MEL-28 cells at 10 uM incubated for 48 hrs by sulforhodamine B assay relative to control; conditions: SK-MEL-28, 48 h, read-out: GI; in short: as §2
[19] = system: IGROV-1; assay: Growth inhibition of human IGROV1 cells at 10 uM incubated for 48 hrs by sulforhodamine B assay relative to control; conditions: IGROV-1, 48 h, read-out: GI; in short: as §1
[20] = system: OVCAR-3; assay: Growth inhibition of human OVCAR3 cells at 10 uM incubated for 48 hrs by sulforhodamine B assay relative to control; conditions: OVCAR-3, 48 h, read-out: GI; in short: as §1
[21] = system: OVCAR-8; assay: Growth inhibition of human OVCAR8 cells at 10 uM incubated for 48 hrs by sulforhodamine B assay relative to control; conditions: OVCAR-8, 48 h, read-out: GI; in short: as §1
[22] = system: SK-OV-3; assay: Growth inhibition of human SKOV3 cells at 10 uM incubated for 48 hrs by sulforhodamine B assay relative to control; conditions: SK-OV-3, 48 h, read-out: GI; in short: as §2
[23] = system: ACHN; assay: Growth inhibition of human ACHN cells at 10 uM incubated for 48 hrs by sulforhodamine B assay relative to control; conditions: read-out: GI; in short: as §1
[24] = system: RXF 393; assay: Growth inhibition of human RXF393 cells at 10 uM incubated for 48 hrs by sulforhodamine B assay relative to control; conditions: RXF 393, 48 h, read-out: GI; in short: as §1
[25] = system: SN12C; assay: Growth inhibition of human SN12C cells at 10 uM incubated for 48 hrs by sulforhodamine B assay relative to control; conditions: read-out: GI; in short: as §2
[26] = system: UO-31; assay: Growth inhibition of human UO31 cells at 10 uM incubated for 48 hrs by sulforhodamine B assay relative to control; conditions: UO-31, 48 h, read-out: GI; in short: as §2
[27] = system: BT-549; assay: Growth inhibition of human BT549 cells at 10 uM incubated for 48 hrs by sulforhodamine B assay relative to control; conditions: BT-549, 48 h, read-out: GI; in short: as §1
[28] = system: T47D; assay: Growth inhibition of human T47D cells at 10 uM incubated for 48 hrs by sulforhodamine B assay relative to control; conditions: read-out: GI; in short: as §2

SMILES | inhibition of growth at 10 µM [1] [%] | inhibition of growth at 10 µM [2] [%] | inhibition of growth at 10 µM [3] [%] | inhibition of growth at 10 µM [4] [%] | inhibition of growth at 10 µM [5] [%] | inhibition of growth at 10 µM [6] [%] | inhibition of growth at 10 µM [7] [%] | inhibition of growth at 10 µM [8] [%] | inhibition of growth at 10 µM [9] [%] | inhibition of growth at 10 µM [10] [%] | inhibition of growth at 10 µM [11] [%] | inhibition of growth at 10 µM [12] [%] | inhibition of growth at 10 µM [13] [%] | inhibition of growth at 10 µM [14] [%] | inhibition of growth at 10 µM [15] [%] | inhibition of growth at 10 µM [16] [%] | inhibition of growth at 10 µM [17] [%] | inhibition of growth at 10 µM [19] [%] | inhibition of growth at 10 µM [20] [%] | inhibition of growth at 10 µM [21] [%] | further results
CCOC(=O)C1=C(C)NC(SCc2nnc(-c3ccc(Cl)cc3)o2)=NC1c1ccccc1 (configuration not stated) | 12.4 | 38 | 31.3 | 29 | 14.8 | 40.1 | 11.4 | < 10 | < 10 | 54.1 | 21.8 | 22.3 | < 10 | < 10 | 23.4 | < 10 | 19.5 | < 10 | < 10 | 20.4 | inhibition of growth at 10 µM [18]: < 10%; inhibition of growth at 10 µM [22]: 25.6%; inhibition of growth at 10 µM [23]: < 10%; inhibition of growth at 10 µM [24]: < 10%; inhibition of growth at 10 µM [25]: 14.8%; inhibition of growth at 10 µM [26]: 19.4%; inhibition of growth at 10 µM [27]: 42.7%; inhibition of growth at 10 µM [28]: 53.8%
CC(=O)C1=C(C)NC(SCc2nnc(-c3ccc(C)cc3)o2)=NC1c1ccc(F)cc1 (configuration not stated) | 11.9 | 19.2 | < 10 | < 10 | < 10 | < 10 | 10.4 | < 10 | < 10 | 14.1 | < 10 | < 10 | < 10 | < 10 | < 10 | < 10 | < 10 | 11 | < 10 | < 10 | inhibition of growth at 10 µM [22]: < 10%; inhibition of growth at 10 µM [23]: < 10%; inhibition of growth at 10 µM [24]: < 10%; inhibition of growth at 10 µM [25]: < 10%; inhibition of growth at 10 µM [26]: 16.4%; inhibition of growth at 10 µM [27]: 13.9%; inhibition of growth at 10 µM [28]: 25.6%
CC(=O)C1=C(C)NC(SCc2nnc(-c3ccc(Cl)cc3)o2)=NC1c1ccc(F)cc1 (configuration not stated) | < 10 | 11.5 | < 10 | < 10 | < 10 | < 10 | 11.6 | < 10 | < 10 | 15.6 | < 10 | < 10 | < 10 | < 10 | < 10 | < 10 | < 10 | 15.4 | < 10 | < 10 | inhibition of growth at 10 µM [18]: < 10%; inhibition of growth at 10 µM [22]: < 10%; inhibition of growth at 10 µM [23]: < 10%; inhibition of growth at 10 µM [24]: < 10%; inhibition of growth at 10 µM [25]: < 10%; inhibition of growth at 10 µM [26]: 26.1%; inhibition of growth at 10 µM [27]: < 10%; inhibition of growth at 10 µM [28]: 24.1%
COc1ccc(-c2nnc(CSC3=NC(c4ccc(F)cc4)C(C(C)=O)=C(C)N3)o2)cc1 (configuration not stated) | 15.7 | 15.2 | 10.9 | 15.6 | < 10 | 16.5 | < 10 | < 10 | < 10 | 18 | < 10 | < 10 | < 10 | < 10 | < 10 | < 10 | 13.4 | < 10 | < 10 | < 10 | inhibition of growth at 10 µM [18]: < 10%; inhibition of growth at 10 µM [22]: 18.3%; inhibition of growth at 10 µM [23]: < 10%; inhibition of growth at 10 µM [24]: < 10%; inhibition of growth at 10 µM [25]: < 10%; inhibition of growth at 10 µM [26]: 29.7%; inhibition of growth at 10 µM [27]: < 10%; inhibition of growth at 10 µM [28]: 28.9%
CC(=O)C1=C(C)NC(SCc2nnc(-c3ccc(Cl)cc3)o2)=NC1c1ccc(Cl)cc1 (configuration not stated) | 20.9 | 40.3 | 24.4 | 21.4 | < 10 | 26.5 | 11.4 | < 10 | 12 | 20.9 | 11 | < 10 | < 10 | < 10 | < 10 | < 10 | < 10 | 23.4 | < 10 | 14.5 | inhibition of growth at 10 µM [18]: < 10%; inhibition of growth at 10 µM [22]: < 10%; inhibition of growth at 10 µM [23]: 13.5%; inhibition of growth at 10 µM [24]: < 10%; inhibition of growth at 10 µM [25]: 13%; inhibition of growth at 10 µM [26]: 43.6%; inhibition of growth at 10 µM [27]: 15.1%; inhibition of growth at 10 µM [28]: 39.5%
CCOC(=O)C1=C(C)NC(SCc2nnc(-c3ccc(Cl)cc3)o2)=NC1c1ccc(F)cc1 (configuration not stated) | 16.9 | 23.5 | 20.4 | 11.7 | < 10 | 27.8 | 10.6 | < 10 | < 10 | 17.5 | 15.8 | 10.3 | < 10 | < 10 | < 10 | < 10 | < 10 | 17.1 | < 10 | 11.7 | inhibition of growth at 10 µM [18]: < 10%; inhibition of growth at 10 µM [22]: < 10%; inhibition of growth at 10 µM [23]: < 10%; inhibition of growth at 10 µM [24]: < 10%; inhibition of growth at 10 µM [25]: < 10%; inhibition of growth at 10 µM [26]: 22.2%; inhibition of growth at 10 µM [27]: < 10%; inhibition of growth at 10 µM [28]: 27.1%
